Measurements published in PMC6361726 (Bioorganic & medicinal chemistry, 2018).

What was measured:
[1] = tested on: Methicillin-sensitive Staphylococcus aureus; assay: Cell viability by optical density and resazurin indicator dye; format: cell-based; settings: compared to a DMSO control, one replicate
Pseudomonas aeruginosa = assay: as above; format: cell-based; settings: compared to a DMSO control, one replicate
HK853 [2] = assay: ATP[γ-33P] enzymatic activity inhibition assay; format: biochemical, Thermotoga maritima; settings: at non-aggregating concentrations
Summary of the method: (§1)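 Secondary assay run in a coupled competition-aggregation format on two histidine kinases: HK853 from Thermotoga maritima and VicK from Streptococcus pneumoniae. Enzymatic activity is followed using ATP[γ-33P], and the degree of inhibition by the test compound is measured.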

VicK = VicK (Streptococcus pneumoniae, UniProt Q8DPL8); assay: ATP[γ-33P] enzymatic activity inhibition assay; format: biochemical; settings: at non-aggregating concentrations
Chain of VicK (Q8DPL8 whole entry): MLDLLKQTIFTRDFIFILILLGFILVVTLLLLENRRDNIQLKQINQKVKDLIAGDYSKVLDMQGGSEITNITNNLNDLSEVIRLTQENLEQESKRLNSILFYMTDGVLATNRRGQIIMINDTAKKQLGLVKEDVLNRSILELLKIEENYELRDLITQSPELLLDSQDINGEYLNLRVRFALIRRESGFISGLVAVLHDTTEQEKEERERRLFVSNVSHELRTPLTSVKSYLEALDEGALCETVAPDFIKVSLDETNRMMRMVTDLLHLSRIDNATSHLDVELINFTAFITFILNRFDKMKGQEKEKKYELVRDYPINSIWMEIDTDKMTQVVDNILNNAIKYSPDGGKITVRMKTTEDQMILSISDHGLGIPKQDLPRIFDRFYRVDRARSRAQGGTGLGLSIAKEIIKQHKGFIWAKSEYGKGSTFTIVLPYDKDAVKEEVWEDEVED
Summary of the method: as §1

S. aureus = assay: Biofilm formation, crystal violet staining assay; format: cell-based, Staphylococcus aureus; settings: compared to a DMSO control, one replicate
HK853 [3] = assay: Fluorescence polarization; format: binding, Thermotoga maritima
p38 MAP kinase = settings: read-out: inhibition of p38 MAP kinase; quantity type not given; cited from earlier work
protein kinase D = settings: cited from earlier work
P. aeruginosa = assay: Biofilm formation, crystal violet staining assay; format: cell-based, Pseudomonas aeruginosa; settings: compared to a DMSO control, one replicate

| Compound | effect on cell viability [1] | effect on cell viability (Pseudomonas aeruginosa) | inhibition of HK activity (HK853 [2]) | inhibition of VicK activity (VicK) | effect on biofilm production (S. aureus) | displacement of ADP-BODIPY from the HK ATP-binding domain (HK853 [3]) | IC50 (p38 MAP kinase) | inhibition of protein kinase D (protein kinase D) | effect on biofilm production (P. aeruginosa) | activity in the HTS (FP screen) for HK inhibition (HK853 [3]; related library compounds that were not leads) |
| --- | --- | --- | --- | --- | --- | --- | --- | --- | --- | --- |
| Fc1ccc(-c2c(-c3ccncc3)[nH]c3nccnc23)cc1 [compound 32] | did not cause a significant decrease in cell viability | did not cause a significant decrease in cell viability | inhibit | inhibit | little effect | displace ADP-BODIPY | 53 nM | potent inhibitor | little effect | – |
| Fc1ccc(-c2c(-c3ccncc3)[nH]c3cccnc23)cc1 [RO1153853–000] | – | – | – | – | – | – | – | – | – | inactive |
